Assay [1] relates to Nucleic Acid. Nature of the assay: Antitumor potency on human colon WIDR cell lines. It is filed as functional, cell-based. An outline of the steps:
(§1)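 Human lines kept in RPMI-1640 with 5% FBS, L-glutamine and penicillin/streptomycin; seeded as single-cell suspensions at 2000 (MCF-7), 500 (WiDr) or 750 (2780) cells/well. Drugs in DMSO, serially diluted in PBS pH 7.4 in half-log steps, were added on day 2 (final DMSO ≤0.1%). Exposure 6 days at 37 °C, 5% CO2. MTT was added for 4 h, formazan dissolved in DMSO, A570 read as % of untreated control. 6 wells per concentration, ≥2 assays, IC50s averaged.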

For a further assay, the species on record is Mus musculus. Kind of assay: Minimum effective dose was measured against P388 leukemia in mice. The format is functional.
The test system of another assay is P388. Nature of the assay: Antitumor potency on P388 leukemia cells in culture. As to conditions: Mus musculus. The format is functional, cell-based. An outline of the steps:
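P388 cells (ATCC CCL-46) plated as a single-cell suspension at 300 cells/well. Drugs in DMSO, serially diluted in PBS pH 7.4 in half-log steps, were added on day 1 (final DMSO ≤0.1%). Exposure 6 days at 37 °C, 5% CO2. MTT was added for 4 h, formazan dissolved in DMSO, absorbance read at 570 nm as % of untreated control. 6 wells per concentration, ≥2 assays, IC50 averaged.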

Assay [2] concerns Nucleic Acid. Kind of assay: Antitumor potency on human ovarian 2780 cell lines. It is filed as functional. Summed up: as §1
The test system of assay [3] is Nucleic Acid. Kind of assay: Antitumor potency on human breast MCF-7 cell lines. The format is functional, cell-based. As to conditions: MCF7. Summed up: as §1

This is an account of results in ChEMBL document CHEMBL1125594 (J Med Chem, 1991).

On to `CO[C@@]12C(COC(N)=O)C3=C(C(=O)C(C)=C(OCc4ccccc4)C3=O)N1CC1NC12` (some centres undefined), for which the IC50 (in general, the concentration that inhibits the measured activity by half) in the assay on Nucleic Acid [1] was 0.13 nM; in the assay on P388 it was 0.018 nM; in the assay with Nucleic Acid [2], 0.26 nM; with Nucleic Acid [3] it was 1.43 nM. In the assay filed under Mus musculus, this compound came in with an MED of 0.24 µmol/kg.

As to `COCCOCCOC1=C(C)C(=O)C2=C(C1=O)C(COC(N)=O)[C@@]1(OC)C3NC3CN21` (some centres undefined), the half-maximal inhibitory concentration (IC50) in the assay on Nucleic Acid [1] worked out at 4.57 nM; in the assay with P388 it was 4.1 nM; in the assay on Nucleic Acid [2] it was 4.57 nM; in the assay on Nucleic Acid [3] it was 8.22 nM. The MED in the assay listed under Mus musculus is 0.11 µmol/kg.

On to `CO[C@@]12C(COC(N)=O)c3c(O)c(/N=C4\C=CC(=O)C([N+](=O)[O-])=C4)c(C)c(O)c3N1CC1NC12` (some centres undefined), for which the IC50 was 25.5 nM with Nucleic Acid [1], 10.8 nM in the assay with Nucleic Acid [2] and 22.7 nM in the assay with Nucleic Acid [3].

In the case of `CO[C@@]12C(COC(N)=O)C3=C(C(=O)C(C)=C(OC4CC4)C3=O)N1CC1NC12` (some centres undefined), the 50% inhibitory concentration (IC50) in the assay on Nucleic Acid [1] was found to be 0.21 nM; in the assay with P388, 0.63 nM; in the assay with Nucleic Acid [2], 0.56 nM; with Nucleic Acid [3] it was 1.12 nM. The compound further showed an MED in the assay filed under Mus musculus of 0.13 µmol/kg.

`CO[C@@]12C(COC(N)=O)C3=C(C(=O)C(C)=C(NCCc4ccccn4)C3=O)N1CC1NC12` (some centres undefined): the IC50 came to 26.2 nM with Nucleic Acid [1], 53.5 nM in the assay on P388, 77.4 nM in the assay on Nucleic Acid [2] and 22.8 nM in the assay with Nucleic Acid [3].

With `CO[C@@]12C(COC(N)=O)C3=C(C(=O)C(C)=C(NCCc4ccco4)C3=O)N1CC1NC12` (some centres undefined), the IC50 in the assay with Nucleic Acid [1] was determined as 40.3 nM; in the assay on P388, 26.6 nM; with Nucleic Acid [2], 59.5 nM; in the assay on Nucleic Acid [3], 36.6 nM.

In the case of `CO[C@@]12C(COC(N)=O)C3=C(C(=O)C(C)=C(Nc4ccc(I)cc4)C3=O)N1CC1NC12` (some centres undefined), the IC50 with Nucleic Acid [1] stood at 0.63 nM; in the assay with P388, 1.62 nM; in the assay with Nucleic Acid [2] it was 1.6 nM; in the assay on Nucleic Acid [3] it was 2.84 nM.

For `CO[C@@]12C(COC(N)=O)C3=C(C(=O)C(C)=C(OCCOCCO)C3=O)N1CC1NC12` (some centres undefined), the IC50 in the assay on Nucleic Acid [1] came to 25.8 nM; in the assay on P388 it was 18.7 nM; in the assay with Nucleic Acid [2], 36.6 nM; with Nucleic Acid [3] it was 80.6 nM. This compound returned an MED in the assay listed under Mus musculus of 0.3 µmol/kg.

With `CO[C@@]12C(COC(N)=O)C3=C(C(=O)C(C)=C(Nc4ccc(Br)cc4)C3=O)N1CC1NC12` (some centres undefined), the IC50 with Nucleic Acid [1] was 1.19 nM; in the assay on P388, 1.92 nM; in the assay on Nucleic Acid [2] it was 1.84 nM; with Nucleic Acid [3], 2.66 nM.

Regarding `CO[C@@]12C(COC(N)=O)c3c(O)c(N=C4C=CC(=O)C=C4)c(C)c(O)c3N1CC1NC12` (some centres undefined), the IC50 amounted to 6.3 nM in the assay on Nucleic Acid [1], 5.86 nM in the assay with P388, 16.4 nM in the assay with Nucleic Acid [2] and 16.9 nM in the assay with Nucleic Acid [3].

As for `CO[C@@]12C(COC(N)=O)c3c(O)c(N=C4C=CC(=N)C=C4)c(C)c(O)c3N1CC1NC12` (some centres undefined), the 50% inhibitory concentration (IC50) turned out to be 28.8 nM in the assay with Nucleic Acid [1], 18.8 nM with P388, 50 nM with Nucleic Acid [2] and 13.1 nM in the assay on Nucleic Acid [3].

As to `CO[C@@]12C(COC(N)=O)C3=C(C(=O)C(C)=C(OCCSSCCO)C3=O)N1CC1NC12` (some centres undefined), the IC50 came to 1.48 nM with Nucleic Acid [1], 1.87 nM with P388, 1.36 nM with Nucleic Acid [2] and 3.92 nM in the assay with Nucleic Acid [3]. In addition, in the assay filed under Mus musculus, the MED was 0.026 µmol/kg.

As for `CO[C@@]12C(COC(N)=O)C3=C(C(=O)C(C)=C(OCCO)C3=O)N1CC1NC12` (some centres undefined), the IC50 came to 4.22 nM in the assay on Nucleic Acid [1], 0.71 nM in the assay with P388, 6.85 nM with Nucleic Acid [2] and 3.69 nM with Nucleic Acid [3]. This compound came in with an MED in the assay listed under Mus musculus of 0.017 µmol/kg.

Turning to `CO[C@@]12C(COC(N)=O)C3=C(C(=O)C(C)=C(OCC4CCC4)C3=O)N1CC1NC12` (some centres undefined), the concentration for half-maximal inhibition (IC50) worked out at 0.19 nM with Nucleic Acid [1], 0.41 nM in the assay with P388, 0.27 nM in the assay on Nucleic Acid [2] and 0.21 nM in the assay on Nucleic Acid [3]. The same compound came in with an MED in the assay filed under Mus musculus of 0.99 µmol/kg.

As to `CO[C@@]12C(COC(N)=O)C3=C(C(=O)C(C)=C(OCCSc4ccccc4)C3=O)N1CC1NC12` (some centres undefined), the IC50 with Nucleic Acid [1] turned out to be 0.15 nM; with P388, 1.21 nM; with Nucleic Acid [2] it was 0.53 nM; in the assay on Nucleic Acid [3] it was 1.4 nM. In addition, in the assay filed under Mus musculus, the MED is 6.73.

In the case of `CO[C@@]12C(COC(N)=O)C3=C(C(=O)C(C)=C(NCCCO)C3=O)N1CC1NC12` (some centres undefined), the IC50 with Nucleic Acid [1] stood at 102 nM; in the assay on P388, 459 nM; in the assay on Nucleic Acid [2], 76.4 nM; with Nucleic Acid [3] it was 132 nM.

Consider `CO[C@@]12C(COC(N)=O)c3c(O)c(/N=C4\C=CC(=O)C(I)=C4)c(C)c(O)c3N1CC1NC12` (some centres undefined), for which the IC50 with Nucleic Acid [1] amounted to 6.52 nM; with Nucleic Acid [2] it was 29 nM; in the assay on Nucleic Acid [3], 16.3 nM.

For `CO[C@@]12C(COC(N)=O)C3=C(C(=O)C(C)=C(Nc4cccc(I)c4)C3=O)N1CC1NC12` (some centres undefined), the IC50 came out at 0.21 nM in the assay on Nucleic Acid [1], 1.42 nM in the assay with P388, 1.68 nM in the assay on Nucleic Acid [2] and 1.87 nM in the assay with Nucleic Acid [3].

For `CO[C@@]12C(COC(N)=O)C3=C(C(=O)C(C)=C(Nc4ccccc4)C3=O)N1CC1NC12` (some centres undefined), the concentration for half-maximal inhibition (IC50) is 1.09 nM in the assay on Nucleic Acid [1], 1.71 nM in the assay on P388, 2.6 nM in the assay on Nucleic Acid [2] and 1.32 nM in the assay with Nucleic Acid [3].

`CO[C@@]12C(COC(N)=O)C3=C(C(=O)C(C)=C(Nc4ccc5[nH]ccc5c4)C3=O)N1CC1NC12` (some centres undefined): the IC50 in the assay with Nucleic Acid [1] came to 1.07 nM; with Nucleic Acid [2], 3.1 nM; in the assay on Nucleic Acid [3] it was 1.1 nM.

With `CO[C@@]12C(COC(N)=O)C3=C(C(=O)C(C)=C(OCCOc4ccccc4)C3=O)N1CC1NC12` (some centres undefined), the IC50 was determined as 0.12 nM in the assay with Nucleic Acid [1], 0.082 nM with P388, 0.16 nM with Nucleic Acid [2] and 0.72 nM in the assay with Nucleic Acid [3]. Also, the MED in the assay filed under Mus musculus stood at 3.5 µmol/kg.

`C#CCNC1=C(C)C(=O)C2=C(C1=O)C(COC(N)=O)[C@@]1(OC)C3NC3CN21` (some centres undefined): the IC50 with Nucleic Acid [1] is 3.9 nM; with P388 it was 9.7 nM; in the assay on Nucleic Acid [2], 2.1 nM; in the assay on Nucleic Acid [3], 4.4 nM.

For `CO[C@@]12C(COC(N)=O)c3c(O)c(/N=C4/C=CN=N4)c(C)c(O)c3N1CC1NC12` (some centres undefined), the IC50 with Nucleic Acid [1] was determined as 13 nM; in the assay with P388, 15.5 nM; in the assay on Nucleic Acid [2], 38.5 nM; in the assay with Nucleic Acid [3] it was 72.4 nM.

Turning to `CO[C@@]12C(COC(N)=O)C3=C(C(=O)C(C)=C(OCC4CC4)C3=O)N1CC1NC12` (some centres undefined), the IC50 with Nucleic Acid [1] came to 0.16 nM; with P388 it was 0.31 nM; in the assay with Nucleic Acid [2], 0.45 nM; in the assay on Nucleic Acid [3], 0.51 nM. Also, the MED in the assay listed under Mus musculus turned out to be 1.03 µmol/kg.

With `CO[C@@]12C(COC(N)=O)C3=C(C(=O)C(C)=C(Nc4nc(C)cs4)C3=O)N1CC1NC12` (some centres undefined), the IC50 in the assay on Nucleic Acid [1] is 1.32 nM; with P388 it was 0.5 nM; in the assay on Nucleic Acid [2], 1.74 nM; with Nucleic Acid [3], 3.13 nM.

In the case of `CO[C@@]12C(COC(N)=O)C3=C(C(=O)C(C)=C(Nc4ccc([N+](=O)[O-])cc4)C3=O)N1CC1NC12` (some centres undefined), the IC50 in the assay on Nucleic Acid [1] stood at 0.42 nM; with P388 it was 0.44 nM; in the assay on Nucleic Acid [2], 0.59 nM; in the assay with Nucleic Acid [3], 1.53 nM.

`CO[C@@]12C(COC(N)=O)C3=C(C(=O)C(C)=C(Nc4ccc(F)cc4)C3=O)N1CC1NC12` (some centres undefined): the IC50 in the assay with Nucleic Acid [1] amounted to 1.63 nM; with P388 it was 3.03 nM; with Nucleic Acid [2], 3.03 nM; with Nucleic Acid [3] it was 1.77 nM.

Regarding `COC1=C(C)C(=O)C2=C(C1=O)[C@@H](COC(N)=O)[C@@]1(OC)[C@H]3N[C@H]3CN21` [MITOMYCIN A], the IC50 in the assay with Nucleic Acid [1] was 0.052 nM; in the assay on P388, 0.24 nM; in the assay on Nucleic Acid [2] it was 0.22 nM; in the assay with Nucleic Acid [3], 0.63 nM. This compound also gave an MED in the assay listed under Mus musculus of 0.14 µmol/kg.

`CO[C@@]12[C@H](COC(N)=O)C3=C(C(=O)C(C)=C(N)C3=O)N1C[C@@H]1N[C@@H]12` [MITOMYCIN]: the IC50 is 13 nM in the assay with Nucleic Acid [1], 50.8 nM in the assay with P388, 14.8 nM in the assay with Nucleic Acid [2] and 32.2 nM with Nucleic Acid [3].
